Biological target: Muscarinic acetylcholine receptor M3 (Rattus norvegicus) (UniProt P08483)
Test: potentiation of ACh response at rat M3 – CHO cells, Fluo-4 calcium mobilization, selectivity assay for M4 PAM project, dose response (AID 588750)
Conditions: CHO rat M3, Fluo-4 calcium mobilization; series mostly up to 30 µM; percent of ACh max: at the top concentration;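 active means compounds with a dose-dependent response, reported with half-maximal potency and percent of the acetylcholine maximum; inactive means the rest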
Summary of the method: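 Probe or stimulus – ACh EC20 addition, then ACh EC80 addition · System – CHO cells stably expressing cloned rat M3 muscarinic receptor · Timing – compound pre-incubation 144 s before ACh EC20, read at 37 °C · Benchmarks – maximal acetylcholine response at 1 mM for normalization · Measured by – kinetic calcium fluorescence with Fluo-4 AM dye loaded at 2.3 µM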

Percent of ACh max, inactive:
Cc1nc2sc(C(=O)NCc3ccncc3)c(N)c2c(C)c1Cl 16.7 [at 45.3 µM]
Cc1nc2sc(C(=O)NCc3nccs3)c(N)c2c(C)c1Cl 20.6
Cc1nc2sc(C(=O)NCc3cccc(F)c3F)c(N)c2c(C)c1Cl 15.9
Cc1nc2sc(C(=O)NCc3ccncn3)c(N)c2c(C)c1Cl 17.7
Cc1nc2sc(C(=O)NCc3ccc4c(c3)OCO4)c(N)c2c(C)c1Cl 14.8 [at 36.8 µM]
Cc1nc2sc(C(=O)NCc3ccccc3)c(N)c2c(C)c1Cl 14.2 [at 37.4 µM]
Cc1nc2sc(C(=O)NC3CC3)c(N)c2c(C)c1Cl 19.5
Cc1nc2sc(C(=O)NCCc3ccncc3)c(N)c2c(C)c1Cl 19.2
Cc1nc2sc(C(=O)NCc3cccnc3)c(N)c2c(C)c1Cl 13.5 [at 45.3 µM]

Reference: PubChem BioAssay AID588750 (Vanderbilt Specialized Chemistry Center, 2011)
